Values after ≈ are worked out from the molar mass of the structure shown.
Tests used:
Leishmania donovani = test: Antileishmanial activity against Leishmania donovani promastigotes after 72 hrs by Alamar blue assay; format: functional, organism-based
Summary of the method: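 Leishmania donovani promastigote culture at 2 × 10⁶ cells/mL, 96-well format; compounds diluted in DMSO. Incubation 72 h at 26 °C. Growth read by Alamar blue adapted to fluorometric readout. Pentamidine and amphotericin B as standard agents. IC50 computed from growth inhibition curve.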

[1] = Selectivity index, ratio of IC50 for Vero cells to IC50 for chloroquine-sensitive Plasmodium falciparum D6; format: functional
Summary of the method: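 Ratio of Vero cell cytotoxicity (Neutral Red, run in parallel) to activity against P. falciparum D6 (Sierra Leone, chloroquine-sensitive). Parasite assay: D6 grown in type A human RBCs, subcultured daily; infected cells at 2% parasitemia, 2% hematocrit in 96-well plates; duplicate wells at several concentrations. IC50 from dose curves; DMSO vehicle control.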

Vero = test: Cytotoxicity against Vero cells by neutral red assay; format: cell-based; conditions: chlorocebus sabaeus
Summary of the method: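 VERO (monkey kidney fibroblast) cells tested in parallel with the antiparasitic assays. Viability read by Neutral Red assay. IC50 computed from growth inhibition curve.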

[2] = Selectivity index, ratio of IC50 for Vero cells to IC50 for chloroquine-resistant Plasmodium falciparum W2; format: functional
Summary of the method: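 Vero (monkey kidney fibroblast) cytotoxicity was run in parallel with the P. falciparum W2 assay using the Neutral Red assay, with IC50 taken from growth inhibition curves. The selectivity index is the Vero IC50 divided by the W2 IC50.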

Plasmodium falciparum [3] = test: Antimalarial activity against chloroquine-resistant Plasmodium falciparum W2; format: functional, organism-based
Summary of the method: (§1)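 P. falciparum D6 (Sierra Leone, chloroquine-sensitive) and W2 (Indochina, chloroquine-resistant) clones were kept in type A human RBCs and subcultured daily. The assay used infected-cell suspensions at 2% parasitemia and 2% hematocrit in 96-well microplates, run in duplicate across several concentrations. IC50 was taken from dose curves. Artemisinin and chloroquine served as drug controls, with DMSO as vehicle control.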

Plasmodium falciparum [4] = test: Antimalarial activity against chloroquine-sensitive Plasmodium falciparum D6; format: functional, organism-based; summary of the method: as §1

Row | SMILES | IC50 (Leishmania donovani) | IC90 (Leishmania donovani) | Ratio IC50 [1] | Activity (Vero) | Ratio IC50 [2] | IC50 (Plasmodium falciparum [3]) | IC50 (Plasmodium falciparum [4])
1 | CN(C)CC1CC2CCC1N(c1ccnc3cc(Cl)ccc13)C2 (stereo not drawn) | 1.9 µg/mL (≈ 5.76 µM) | 6 µg/mL (≈ 18.2 µM) | >396.7 | Non-toxic | >264.4 | 0.018 µg/mL (≈ 0.0546 µM) | 0.012 µg/mL (≈ 0.0364 µM)
2 | NCC1CC2CCC1N(c1ccnc3cc(Cl)ccc13)C2 (stereo not drawn) | 4.2 µg/mL (≈ 13.9 µM) | 20 µg/mL (≈ 66.3 µM) | >36.6 | Non-toxic | >26.4 | 0.18 µg/mL (≈ 0.596 µM) | 0.13 µg/mL (≈ 0.431 µM)
3 | CN1CC2CCC1C(CNc1ccnc3cc(Cl)ccc13)C2 (stereo not drawn) | 3 µg/mL (≈ 9.5 µM) | 6.5 µg/mL (≈ 20.6 µM) | >1252.3 | Non-toxic | >1190 | 0.004 µg/mL (≈ 0.0127 µM) | 0.0038 µg/mL (≈ 0.012 µM)
4 | N#CC1CC2CCC1N(c1ccnc3cc(Cl)ccc13)C2 (stereo not drawn) | 16 µg/mL (≈ 53.7 µM) | 33 µg/mL (≈ 111 µM) | >13.6 | Non-toxic | >28 | 0.17 µg/mL (≈ 0.571 µM) | 0.35 µg/mL (≈ 1.18 µM)
5 | CCNCC1CC2CCC1N(c1ccnc3cc(Cl)ccc13)C2 (stereo not drawn) | 7.2 µg/mL (≈ 21.8 µM) | 29 µg/mL (≈ 87.9 µM) | >17 | Non-toxic | >43.2 | 0.11 µg/mL (≈ 0.333 µM) | 0.28 µg/mL (≈ 0.849 µM)
6 | CCN(CC)CC1CC2CCC1N(c1ccnc3cc(Cl)ccc13)C2 (stereo not drawn) | 3.8 µg/mL (≈ 10.6 µM) | 8 µg/mL (≈ 22.4 µM) | >15.4 | Non-toxic | >23.8 | 0.2 µg/mL (≈ 0.559 µM) | 0.31 µg/mL (≈ 0.866 µM)
7 | C[C@@H]1[C@H](O)[C@@H](C)/C=C/C=C/C=C/C=C/C=C/C=C/C=C/[C@H](O[C@@H]2O[C@H](C)[C@@H](O)[C@H](N)[C@@H]2O)C[C@@H]2O[C@](O)(C[C@@H](O)C[C@@H](O)[C@H](O)CC[C@@H](O)C[C@@H](O)CC(=O)O[C@H]1C)C[C@H](O)[C@H]2C(=O)O [AMPHOTERICIN B] | 0.18 µg/mL (≈ 0.195 µM) | 1.8 µg/mL (≈ 1.95 µM) | – | – | – | – | –
8 | C[C@@H]1CC[C@H]2[C@@H](C)C(=O)O[C@@H]3O[C@@]4(C)CC[C@@H]1[C@]32OO4 [ARTEMISININ] | – | – | – | – | – | 0.0018 µg/mL (≈ 0.00638 µM) | 0.0036 µg/mL (≈ 0.0128 µM)
9 | N=C(N)c1ccc(OCCCCCOc2ccc(C(=N)N)cc2)cc1 [PENTAMIDINE] | 2.8 µg/mL (≈ 8.22 µM) | 10 µg/mL (≈ 29.4 µM) | – | – | – | – | –
